Assay outcomes deposited in PubChem by several laboratories.
SENP8 block-1: SENP8 (human) protease inhibition; Q96LD8; recombinant SENP8, Nedd8 substrate fluorescence; inhibition, % at 20 µM; hit rate 0.64% among 360,000; in the data active means inhibition mostly above about 40%, no sharp cut-off; inactive means mostly below about 27%
SENP7 inh: SENP7 protease inhibition. recombinant SENP7, Z-RLRGG-aminoluciferin luminescence, 40 min. inhibition, % at 5 µM. hit rate 1.5% among 330,000. AID 434973;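 active means inhibition above about 50% at the single test dose, limit read from the data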;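 further: plate controls were DMSO with enzyme for no effect and no enzyme buffer wells for full effect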
SENP6 block: blocks the human protease SENP6; AID 2599; Q9GZR1; inhibition, % at 10 µM; Recombinant SENP6 catalytic domain, aminoluciferin luminescence; hit rate 1.8% among 330,000;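 active means inhibition above about 50% at the single tested dose, limit read from the data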;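 further: plate controls were DMSO wells with enzyme for no effect and DMSO wells lacking enzyme for full effect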
Target sequence (Q9GZR1 628-1112 limits assumed): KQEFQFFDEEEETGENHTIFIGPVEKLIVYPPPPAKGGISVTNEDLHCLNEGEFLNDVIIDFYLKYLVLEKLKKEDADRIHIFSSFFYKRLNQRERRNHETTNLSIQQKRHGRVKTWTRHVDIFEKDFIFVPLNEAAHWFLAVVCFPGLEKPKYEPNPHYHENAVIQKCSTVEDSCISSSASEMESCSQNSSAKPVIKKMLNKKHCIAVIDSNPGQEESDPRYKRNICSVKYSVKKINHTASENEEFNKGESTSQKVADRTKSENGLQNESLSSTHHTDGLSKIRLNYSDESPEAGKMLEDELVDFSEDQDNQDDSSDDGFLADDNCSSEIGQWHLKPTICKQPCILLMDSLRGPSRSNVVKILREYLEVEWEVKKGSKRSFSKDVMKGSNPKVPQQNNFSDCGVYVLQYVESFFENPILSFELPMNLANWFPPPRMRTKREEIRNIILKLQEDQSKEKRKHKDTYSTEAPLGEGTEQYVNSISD
Platelet DG rel: platelet dense granule release activity; human platelet-rich plasma, SFLLRN dense granule ATP release, luminescence; inhibition, %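 (compounds screened at 7.5 µM in platelet-rich plasma)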; hit rate 0.22% among 300,000; AID 1663;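 active means mean replicate score, as percent of positive control, at or above 50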
SENP1 inh: inhibitors of human SENP1 SUMO protease catalytic domain; Q9P0U3; recombinant SENP1 catalytic domain, CyPet-SUMO1-YPet FRET cleavage; inhibition, % at 10 µM; hit rate 0.21% among 360,000;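 active means inhibition at least 30% at 10 µM, raw YFP signal under a set limit, fluorescence ratio 0.5 to 1.5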;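 further: 0% = enzyme with DMSO and 100% = no enzyme wells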
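Assay system: hSENP1 catalytic domain, recombinant. Amount: SENP1 enzyme, 20 pM final. Schedule: 50 min reaction, RT, dark. Technique: FRET, CFP and YFP emission. Control set: no-enzyme wells low, DMSO-plus-enzyme wells high control.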
SENP8 block-2: SENP8 protease inhibition. Q96LD8. inhibition, % at 10 µM. hit rate 1.2% among 330,000. purified SENP8, Z-RLRGG-aminoluciferin cleavage, luminescence. AID 2540; in the data active means inhibition above about 50%
SENP8 conf: confirmation of human SENP8 protease inhibitors; shares compounds with SENP7 inh; Recombinant SENP8, Z-RLRGG-aminoluciferin luminescence, 60 min; inhibition, % at 12.5 µM; hit rate 40% among 6,200; AID 488912;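 active means mean inhibition across replicates above about 50%, limit read from the data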
SENP6 conf: human SENP6 inhibition, confirmed; shares compounds with SENP7 inh; recombinant SENP6, Z-RLRGG-aminoluciferin luminescence; inhibition, % at 12.5 µM; hit rate 58% among 6,200; AID 488915
SENP7 conf: confirmation of human SENP7 protease inhibitors | inhibition, % at 12.5 µM | hit rate 69% among 6,200 | recombinant SENP7, Z-RLRGG-aminoluciferin luminescence, 40 min | AID 488917 | shares compounds with SENP7 inh
Casp3 SENP sel: selectivity test for SENP inhibitors: human caspase-3 inhibition; shares compounds with SENP7 inh; inhibition, % at 12.5 µM; purified caspase-3, Z-DEVD-aminoluciferin luminescence, 60 min; hit rate 60% among 6,200;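 active means mean inhibition above about 50%, limit read from the data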;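 further: plate controls were enzyme with DMSO for no effect and wells without caspase-3 for full effect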
SENP luc ctr: luminescence interference (SENP counter-screen); shares compounds with SENP7 inh; Pre-incubated SENP8/Z-RLRGG-aminoluciferin, luciferase luminescence interference; inhibition, % at 12.5 µM; hit rate 39% among 6,200;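 active means mean inhibition above about 50% when retested at one dose, limit read from the data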;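 further: plate controls were DMSO wells with completed reaction for no effect and substrate without enzyme for full effect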
* = called active by the depositor; x = not tested or not shown. A selection: hits, their analogues and other compounds. The true share with any hit is near 2.6%.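 How the source made its calls, unless noted: active means mean inhibition above about 50% in the one-dose retest (limit read from the data); inactive means the rest.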

SMILES	SENP8 block-1	SENP7 inh	SENP6 block	Platelet DG rel	SENP1 inh	SENP8 block-2	SENP8 conf	SENP6 conf	SENP7 conf	Casp3 SENP sel	SENP luc ctr
O=[N+]([O-])c1ccc(N2CCOCC2)nc1	17	8	-6	0	1	6	x	x	x	x	x
COc1ccc2nc(NC(=O)c3ccccc3F)sc2c1	-96	93*	87*	16	0	83*	75*	85*	98*	87*	29
Cc1c(C)c2ccc(OCC(=O)Nc3nccs3)cc2oc1=O	-389	84*	56*	10	1	51*	6	9	33	42	2
O=C(Nc1ccc2c(c1)Cc1ccccc1-2)c1cc2ccccc2o1	-307	6	-5	3	-1	3	x	x	x	x	x
O=C(NCCc1nc(-c2ccc(F)cc2)no1)c1ccc(F)cc1	-6	-3	5	x	1	2	x	x	x	x	x
O=C(/C=C/c1ccco1)NC(=S)Nc1cccc(-c2nc3ccccc3s2)c1	-38	5	63*	9	3	41	20	17	7	19	-2
CCCOc1ccc(-c2nc(-c3ccc([N+](=O)[O-])cc3)cs2)cc1	8	6	10	13	4	3	x	x	x	x	x
Cc1ccc(C)c(NC(=O)c2cnn3ccccc23)c1	-1	1	-3	39	-1	-2	x	x	x	x	x
O=C(Nc1ccc2sccc2c1)c1ccc(Cl)s1	-7	86*	71*	16	0	19	-25	-3	88*	50*	4
O=C(CNS(=O)(=O)c1ccc(Br)s1)NCc1ccccc1	4	2	-14	-2	-4	1	x	x	x	x	x
Cc1cc(C)cc(N2CC(C(=O)OCC(=O)Nc3cc(C)on3)CC2=O)c1 (stereo not given)	16	-2	14	-2	0	-3	x	x	x	x	x
O=C1NC(=S)N/C1=C/c1cc2c(cc1[N+](=O)[O-])OCO2	-106	26	64*	-2	-20	75*	13	63*	24	4	0
CCCN(CC1CCCO1)C(=O)CCc1nnc(CCc2ccc(OC)cc2)o1 (stereo not given)	21	7	-6	-7	1	-8	x	x	x	x	x
Fc1ccc(/C=N/Nc2nccnc2Cl)cc1	-145	94*	93*	7	2	86*	93*	93*	100*	96*	92*
COCCNC(=O)CN(C(=O)c1ccc(N2CCCC2)nc1)c1ccc(F)c(Cl)c1	-5	1	51*	7	2	56*	13	10	12	4	7
Cc1nc(NC(=O)c2cccs2)ccc1Br	-11	81*	-14	4	2	70*	82*	82*	95*	80*	70*
O=C(O)c1cc(N=Nc2c(O)[nH]c3ccc([N+](=O)[O-])cc23)ccc1Cl	30	49	54*	-1	15	65*	44	25	21	28	38
CCn1c(O)c(N=NC(=O)CNC(=O)c2cccnc2)c2ccccc21	11	x	x	x	1	x	x	x	x	x	x
O=C(O)c1ccc(N/N=C/c2ccc(OC(=O)c3cccc(Cl)c3)cc2)cc1	3	12	6	18	-1	80*	15	21	-3	20	6
O=C(O)c1cc(NC(=O)c2ccc3c(c2)C(=O)N(Cc2cccnc2)C3=O)cc(C(=O)O)c1	10	-1	4	6	4	-6	x	x	x	x	x
O=C(Nc1ccc(C(=O)N2CCOCC2)cc1)Nc1cccc(Cl)c1	-3	57*	69*	6	1	40	60*	58*	85*	61*	63*
Oc1nc(Nc2ccc(F)cc2)sc1/C=C1\C=Nc2ccccc21	-15	2	7	6	-135	-9	x	x	x	x	x
COc1ccc(-c2cc(O)cc(O)c2)cc1	10	60*	70*	4	0	36	42	36	60*	33	50
c1ccc(-c2ncc3c(ccc4ccccc43)n2)cc1	3	90*	68*	-2	2	41	17	17	28	20	6
O=C(CCN1C(=O)/C(=C/c2ccccc2Cl)SC1=S)NC1CCCC1	11	1	2	-7	4	8	x	x	x	x	x
SMILES	SENP8 block-1	SENP7 inh	SENP6 block	Platelet DG rel	SENP1 inh	SENP8 block-2	SENP8 conf	SENP6 conf	SENP7 conf	Casp3 SENP sel	SENP luc ctr
CCCNC(C)(C)COC(=O)c1ccccc1	24	-8	-12	x	0	-6	x	x	x	x	x
CC1(C(=O)Nc2cccc3ccccc23)CC1(Br)Br (stereo not given)	-386	8	60*	-5	-6	23	12	21	5	5	-3
O=C(Cn1cc(SCc2ccc(Cl)cc2)c2ccccc21)N1CCOCC1	19	49	67*	-5	-1	44	13	65*	82*	26	21
COc1ccc(OC)c(N=Cc2c(O)c3ccccc3oc2=O)c1	-82	-1	-21	0	-27	-25	x	x	x	x	x
Cn1sc(NC(=O)c2ccc(Cl)cc2)nc1=O	18	81*	-7	-3	1	67*	49	37	69*	53*	52*
Cc1noc(C)c1-c1nc(CS(=O)(=O)c2ccc(F)cc2)no1	5	-4	-13	1	4	-7	x	x	x	x	x
Cc1cccc(NS(=O)(=O)c2cc(C(=O)N3CCc4ccccc4C3)ccc2Cl)c1C	10	2	-6	-2	0	-4	x	x	x	x	x
CC(=Nc1ccccc1)c1sc2ccccc2c1O	-76	76*	85*	8	-24	80*	88*	88*	98*	77*	76*
NC(=NCc1ccco1)NC(=O)c1ccc(Cl)cc1	0	-7	-7	-1	-1	-16	x	x	x	x	x
CSC1=NCCN1C(=O)C12CC3CC(CC(C3)C1)C2	18	-15	-9	1	-2	-1	x	x	x	x	x
Cc1ccc(N2C(=O)c3cccc4cccc(c34)C2=O)cc1	-13	-8	-20	-2	-1	-2	x	x	x	x	x
COC(=O)CSc1nc(C)cc(C(F)(F)F)c1C#N	2	3	-22	-12	4	0	x	x	x	x	x
CCc1ccc(NC(=O)c2noc3c2CCC3)cc1	13	60*	88*	3	-6	70*	80*	80*	96*	84*	81*
c1cc2c(cc1C1=NNC(=NC3CC3)SC1)OCCO2	7	97*	97*	75*	2	96*	98*	99*	102*	98*	96*
